According to ChEMBL document CHEMBL2203278, “N-Phenyl-4-hydroxy-2-quinolone-3-carboxamides as selective inhibitors of mutant H1047R phosphoinositide-3-kinase (PI3Kα)” (Bioorg Med Chem, 2012):

How the values were obtained:
[1] = test system: Phosphatidylinositol 4,5-bisphosphate 3-kinase catalytic subunit alpha isoform (Homo sapiens), P42336 [H1047R]; assay: Inhibition of PI3Kalpha H1047R mutant in human HCT116 cells assessed as increase in PARP cleavage relative to LY294002; type: cell-based; conditions: HCT-116
Chain of Phosphatidylinositol 4,5-bisphosphate 3-kinase catalytic subunit alpha isoform (Homo sapiens), P42336 [H1047R] (P42336 whole entry H1047R, canonical isoform): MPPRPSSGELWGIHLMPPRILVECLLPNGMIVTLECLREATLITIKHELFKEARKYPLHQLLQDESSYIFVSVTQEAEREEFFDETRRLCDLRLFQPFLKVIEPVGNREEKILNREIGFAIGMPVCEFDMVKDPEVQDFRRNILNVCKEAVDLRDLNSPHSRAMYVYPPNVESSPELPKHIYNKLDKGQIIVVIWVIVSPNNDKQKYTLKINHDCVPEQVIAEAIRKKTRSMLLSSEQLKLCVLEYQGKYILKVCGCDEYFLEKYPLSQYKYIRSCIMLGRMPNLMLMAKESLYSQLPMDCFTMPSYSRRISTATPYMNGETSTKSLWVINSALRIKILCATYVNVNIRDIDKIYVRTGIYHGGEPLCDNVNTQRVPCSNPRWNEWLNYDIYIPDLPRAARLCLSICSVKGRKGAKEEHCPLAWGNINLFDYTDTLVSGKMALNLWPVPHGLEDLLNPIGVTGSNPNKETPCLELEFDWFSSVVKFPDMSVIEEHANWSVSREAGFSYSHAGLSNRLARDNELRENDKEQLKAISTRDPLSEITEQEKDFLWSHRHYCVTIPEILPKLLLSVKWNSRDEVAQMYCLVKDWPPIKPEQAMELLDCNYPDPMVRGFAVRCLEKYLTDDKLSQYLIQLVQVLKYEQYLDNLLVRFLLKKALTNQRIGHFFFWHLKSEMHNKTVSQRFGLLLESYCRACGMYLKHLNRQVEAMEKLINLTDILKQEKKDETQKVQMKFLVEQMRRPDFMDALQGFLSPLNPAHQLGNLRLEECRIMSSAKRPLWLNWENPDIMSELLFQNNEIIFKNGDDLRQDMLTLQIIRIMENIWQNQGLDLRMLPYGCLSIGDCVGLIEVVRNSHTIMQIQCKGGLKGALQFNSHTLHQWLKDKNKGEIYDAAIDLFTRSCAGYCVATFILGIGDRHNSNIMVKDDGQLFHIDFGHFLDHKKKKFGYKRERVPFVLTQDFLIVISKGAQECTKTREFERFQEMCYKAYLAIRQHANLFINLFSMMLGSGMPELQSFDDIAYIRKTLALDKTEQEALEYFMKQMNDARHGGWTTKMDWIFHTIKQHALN
Outline: (§1)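 Apoptosis was assessed in HCT116-WT and HCT116-MUT cells, each treated with compound at a single concentration, by immunoblot for the 88 kDa cleaved PARP product. Blots were blocked in 5% milk/TBST, probed with primary antibody (1:1000) and peroxidase secondary (1:1000), and developed by ECL. Band areas were quantified by densitometry relative to LY294002.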

[2] = target: Phosphatidylinositol 4,5-bisphosphate 3-kinase catalytic subunit alpha isoform (Homo sapiens) (UniProt P42336); assay: Inhibition of PI3Kalpha in human HCT116 cells assessed as increase in PARP cleavage relative to LY294002; type: cell-based; conditions: HCT-116; outline: as §1
Chain of Phosphatidylinositol 4,5-bisphosphate 3-kinase catalytic subunit alpha isoform (Homo sapiens) (P42336 whole entry, canonical isoform): as the sequence (P42336 whole entry H1047R, canonical isoform) above, with R1047H counted along it

[3] = test system: Phosphatidylinositol 4,5-bisphosphate 3-kinase catalytic subunit alpha isoform (Homo sapiens), P42336 [H1047R]; assay: Inhibition of PI3Kalpha H1047R mutant in human HCT116 cells assessed as inhibition of Akt phosphorylation at S473 residue relative to DMSO; type: cell-based; conditions: HCT-116
Outline: (§2)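 AKT activation was read as pAKT on immunoblots of lysates from compound-treated HCT116-WT and HCT116-MUT cells, tested at a single concentration. Lysate protein was measured by the […]. Blots were blocked in 5% milk/TBST, probed with primary antibody (1:1000) and HRP secondary (1:1000), and developed by ECL. Band areas were quantified relative to DMSO.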

[4] = target: Phosphatidylinositol 4,5-bisphosphate 3-kinase catalytic subunit alpha isoform (Homo sapiens) (UniProt P42336); assay: Inhibition of PI3Kalpha in human HCT116 cells assessed as inhibition of Akt phosphorylation at S473 residue relative to DMSO; type: cell-based; conditions: HCT-116; outline: as §2
[5] = test system: Phosphatidylinositol 4,5-bisphosphate 3-kinase catalytic subunit alpha isoform (Homo sapiens), P42336 [H1047R]; assay: Inhibition of PI3Kalpha H1047R mutant in human HCT116 cells relative to LY294002; type: cell-based; conditions: HCT-116
Outline: (§3)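 PI3K kinase activity was assayed in lysates of compound-treated HCT116-WT and HCT116-MUT cells, using a single compound concentration. Cells were washed with PBS, lysed, and the supernatants were collected by centrifugation for 15 min. Resulting band areas were quantified densitometrically relative to LY294002.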

[6] = target: Phosphatidylinositol 4,5-bisphosphate 3-kinase catalytic subunit alpha isoform (Homo sapiens) (UniProt P42336); assay: Inhibition of PI3Kalpha in human HCT116 cells relative to LY294002; type: cell-based; conditions: HCT-116; outline: as §3
HCT-116 [7] = assay: Growth inhibition of human HCT116 cells expressing PI3Kalpha H1047R mutant by MTT assay; type: functional, cell-based
Outline: (§4)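 Growth of parental (WT) and H1047R-mutant HCT116 cells was measured by MTT assay, with absorbance read at 570 nm.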

HCT-116 [8] = assay: Selectivity index, ratio of IC50 for human HCT116 cell to IC50 for PI3Kalpha H1047R mutant expressing human HCT116 cell; type: functional
HCT-116 [9] = assay: Growth inhibition of human HCT116 cells by MTT assay; type: functional, cell-based; outline: as §4

SMILES	fold change (FC) [1]	fold change (FC) [2]	fold change (FC) [3]	fold change (FC) [4]	fold change (FC) [5]	fold change (FC) [6]	IC50 (HCT-116 [7])	IC50 (HCT-116 [9])	Ratio IC50 (HCT-116 [8])
Cc1ccc(NC(=O)c2c(O)c3cc(C)ccc3[nH]c2=O)cc1	1.14	1	0.41	1.66	0.79	0.75	5.6 µM	27 µM	4.8
O=c1cc(N2CCOCC2)oc2c(-c3ccccc3)cccc12	–	–	0.41	0.01	–	–	–	–	–
Cn1c(=O)c(C(=O)Nc2ccccc2)c(O)c2ccccc21	–	–	–	–	–	–	100 µM	110 µM	–
O=C(NCc1ccccc1)c1cnc2ccccc2c1	0.06	0.81	0.3	1.59	0.87	0.7	120 µM	65 µM	–
O=C(Nc1ccccc1)c1c(O)nc2ccccc2c1O	4.99	0.01	0.4	0.11	0.71	0.89	2.5 µM	9.4 µM	3.8
O=C(NCc1ccccc1)c1cc2ccccc2[nH]c1=O	0.05	0.92	0.13	0.09	0.8	0.14	330 µM	420 µM	–

More lines, main results first:

fold change (FC) [1]	fold change (FC) [2]	fold change (FC) [3]	fold change (FC) [4]	fold change (FC) [5]	fold change (FC) [6]	IC50 (HCT-116 [7])	IC50 (HCT-116 [9])	SMILES	Ratio IC50 (HCT-116 [8])
1.35	0.4	0.51	1.01	0.9	0.75	0.28 µM	6.5 µM	O=C(Nc1cccc(F)c1)c1c(O)c2ccc(F)cc2[nH]c1=O	23
5.05	0.88	1.23	1.6	0.75	0.69	3.6 µM	22 µM	O=C(Nc1ccccc1F)c1c(O)c2cccc(F)c2[nH]c1=O	6
1.37	1.01	0.86	0.95	0.59	0.65	6.9 µM	15 µM	O=C(Nc1ccc(F)cc1)c1c(O)c2cc(F)ccc2[nH]c1=O	2.2
0.2	0.71	0.2	1	0.88	0.56	19 µM	24 µM	O=C(NCc1ccccc1)c1cnc2ccccc2c1O	–
3.9	0.01	0.44	1.66	0.64	0.82	6.3 µM	64 µM	COc1ccc(NC(=O)c2c(O)c3cc(OC)ccc3[nH]c2=O)cc1	10
